Active and inactive are the calls of the source.
What was measured:
Type in all cases: functional, cell-based
RPMI-8226 = experiment: Growth inhibition of human RPMI8226 cells at 10^-5 M incubated for 48 hrs by sulforhodamine B assay
Summary of the method: (§1)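 Run in the NCI59 one-dose cell-line screen, with each compound tested at a single concentration of 1 × 10−5 M.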

MDA-MB-231 = experiment: Growth inhibition of human MDA-MB-231 cells at 10^-5 M incubated for 48 hrs by sulforhodamine B assay; summary of the method: as §1
OVCAR-5 = experiment: Growth inhibition of human OVCAR5 cells at 10^-5 M incubated for 48 hrs by sulforhodamine B assay; summary of the method: as §1
NCI-H226 = experiment: Growth inhibition of human NCI-H226 cells at 10^-5 M incubated for 48 hrs by sulforhodamine B assay; summary of the method: as §1
SNB-75 = experiment: Growth inhibition of human SNB75 cells at 10^-5 M incubated for 48 hrs by sulforhodamine B assay; summary of the method: as §1
MOLT-4 = experiment: Growth inhibition of human MOLT4 cells at 10^-5 M incubated for 48 hrs by sulforhodamine B assay; summary of the method: as §1
EKVX = experiment: Growth inhibition of human EKVX cells at 10^-5 M incubated for 48 hrs by sulforhodamine B assay; summary of the method: as §1
HCC 2998 = experiment: Growth inhibition of human HCC2998 cells at 10^-5 M incubated for 48 hrs by sulforhodamine B assay; summary of the method: as §1
A549 = experiment: Growth inhibition of human A549/ATCC cells at 10^-5 M incubated for 48 hrs by sulforhodamine B assay; summary of the method: as §1
Hs-578T = experiment: Growth inhibition of human Hs 578T cells at 10^-5 M incubated for 48 hrs by sulforhodamine B assay; summary of the method: as §1
RXF 393 = experiment: Growth inhibition of human RXF393 cells at 10^-5 M incubated for 48 hrs by sulforhodamine B assay; summary of the method: as §1
NCI/ADR-RES = experiment: Growth inhibition of human NCI/ADR-RES cells at 10^-5 M incubated for 48 hrs by sulforhodamine B assay; summary of the method: as §1
MCF7 = experiment: Growth inhibition of human MCF7 cells at 10^-5 M incubated for 48 hrs by sulforhodamine B assay; summary of the method: as §1
MDA-MB-435 = experiment: Growth inhibition of human MDA-MB-435 cells at 10^-5 M incubated for 48 hrs by sulforhodamine B assay; summary of the method: as §1
HOP-92 = experiment: Growth inhibition of human HOP92 cells at 10^-5 M incubated for 48 hrs by sulforhodamine B assay; summary of the method: as §1
SK-MEL-28 = experiment: Growth inhibition of human SK-MEL-28 cells at 10^-5 M incubated for 48 hrs by sulforhodamine B assay; summary of the method: as §1
ACHN = experiment: Growth inhibition of human ACHN cells at 10^-5 M incubated for 48 hrs by sulforhodamine B assay; summary of the method: as §1
OVCAR-3 = experiment: Growth inhibition of human OVCAR3 cells at 10^-5 M incubated for 48 hrs by sulforhodamine B assay; summary of the method: as §1
NCI-H322M = experiment: Growth inhibition of human NCI-H322M cells at 10^-5 M incubated for 48 hrs by sulforhodamine B assay; summary of the method: as §1
SNB-19 = experiment: Growth inhibition of human SNB19 cells at 10^-5 M incubated for 48 hrs by sulforhodamine B assay; summary of the method: as §1
OVCAR-4 = experiment: Growth inhibition of human OVCAR4 cells at 10^-5 M incubated for 48 hrs by sulforhodamine B assay; summary of the method: as §1
HOP-62 = experiment: Growth inhibition of human HOP62 cells at 10^-5 M incubated for 48 hrs by sulforhodamine B assay; summary of the method: as §1
UACC-62 = experiment: Growth inhibition of human UACC62 cells at 10^-5 M incubated for 48 hrs by sulforhodamine B assay
Summary of the method: (§2)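 Tested at a single concentration of 1 × 10−5 M as part of the NCI59 cell-line one-dose screen.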

SW-620 = experiment: Growth inhibition of human SW620 cells at 10^-5 M incubated for 48 hrs by sulforhodamine B assay; summary of the method: as §2
OVCAR-8 = experiment: Growth inhibition of human OVCAR8 cells at 10^-5 M incubated for 48 hrs by sulforhodamine B assay; summary of the method: as §1
CCRF-CEM = experiment: Growth inhibition of human CCRF-CEM cells at 10^-5 M incubated for 48 hrs by sulforhodamine B assay; summary of the method: as §1
HCT-15 = experiment: Growth inhibition of human HCT15 cells at 10^-5 M incubated for 48 hrs by sulforhodamine B assay; summary of the method: as §1
HCT-116 = experiment: Growth inhibition of human HCT116 cells at 10^-5 M incubated for 48 hrs by sulforhodamine B assay; summary of the method: as §1
SK-MEL-2 = experiment: Growth inhibition of human SK-MEL-2 cells at 10^-5 M incubated for 48 hrs by sulforhodamine B assay; summary of the method: as §1
SF-268 = experiment: Growth inhibition of human SF268 cells at 10^-5 M incubated for 48 hrs by sulforhodamine B assay; summary of the method: as §1
UO-31 = experiment: Growth inhibition of human UO31 cells at 10^-5 M incubated for 48 hrs by sulforhodamine B assay; summary of the method: as §2
K562 = experiment: Growth inhibition of human K562 cells at 10^-5 M incubated for 48 hrs by sulforhodamine B assay; summary of the method: as §1
KM12 = experiment: Growth inhibition of human KM12 cells at 10^-5 M incubated for 48 hrs by sulforhodamine B assay; summary of the method: as §1
UACC-257 = experiment: Growth inhibition of human UACC257 cells at 10^-5 M incubated for 48 hrs by sulforhodamine B assay; summary of the method: as §2
T47D = experiment: Growth inhibition of human T47D cells at 10^-5 M incubated for 48 hrs by sulforhodamine B assay; summary of the method: as §2
PC-3 = experiment: Growth inhibition of human PC3 cells at 10^-5 M incubated for 48 hrs by sulforhodamine B assay; summary of the method: as §1
LOX IMVI = experiment: Growth inhibition of human LOXIMVI cells at 10^-5 M incubated for 48 hrs by sulforhodamine B assay; summary of the method: as §1
BT-549 = experiment: Growth inhibition of human BT549 cells at 10^-5 M incubated for 48 hrs by sulforhodamine B assay; summary of the method: as §1
SN12C = experiment: Growth inhibition of human SN12C cells at 10^-5 M incubated for 48 hrs by sulforhodamine B assay; summary of the method: as §1
SF-295 = experiment: Growth inhibition of human SF295 cells at 10^-5 M incubated for 48 hrs by sulforhodamine B assay; summary of the method: as §1
HT-29 = experiment: Growth inhibition of human HT-29 cells at 10^-5 M incubated for 48 hrs by sulforhodamine B assay; summary of the method: as §1
786-0 = experiment: Growth inhibition of human 786-0 cells at 10^-5 M incubated for 48 hrs by sulforhodamine B assay; summary of the method: as §1
SK-OV-3 = experiment: Growth inhibition of human SKOV3 cells at 10^-5 M incubated for 48 hrs by sulforhodamine B assay; summary of the method: as §1
A498 = experiment: Growth inhibition of human A498 cells at 10^-5 M incubated for 48 hrs by sulforhodamine B assay; summary of the method: as §1
COLO 205 = experiment: Growth inhibition of human COLO205 cells at 10^-5 M incubated for 48 hrs by sulforhodamine B assay; summary of the method: as §1
NCI-H460 = experiment: Growth inhibition of human NCI-H460 cells at 10^-5 M incubated for 48 hrs by sulforhodamine B assay; summary of the method: as §1
SF-539 = experiment: Growth inhibition of human SF539 cells at 10^-5 M incubated for 48 hrs by sulforhodamine B assay; summary of the method: as §1
SK-MEL-5 = experiment: Growth inhibition of human SK-MEL-5 cells at 10^-5 M incubated for 48 hrs by sulforhodamine B assay; summary of the method: as §1
HL-60(TB) = experiment: Growth inhibition of human HL-60(TB) cells at 10^-5 M incubated for 48 hrs by sulforhodamine B assay
Summary of the method: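 Run in the NCI59 cell-line one-dose screen, with each compound tested at a single concentration of 1 × 10−5 M.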

DU-145 = experiment: Growth inhibition of human DU145 cells at 10^-5 M incubated for 48 hrs by sulforhodamine B assay; summary of the method: as §1
TK-10 = experiment: Growth inhibition of human TK10 cells at 10^-5 M incubated for 48 hrs by sulforhodamine B assay; summary of the method: as §2
NCI-H23 = experiment: Growth inhibition of human NCI-H23 cells at 10^-5 M incubated for 48 hrs by sulforhodamine B assay; summary of the method: as §1
SR = experiment: Growth inhibition of human SR cells at 10^-5 M incubated for 48 hrs by sulforhodamine B assay; summary of the method: as §1
NCI-H522 = experiment: Growth inhibition of human NCI-H522 cells at 10^-5 M incubated for 48 hrs by sulforhodamine B assay; summary of the method: as §1
IGROV-1 = experiment: Growth inhibition of human IGROV1 cells at 10^-5 M incubated for 48 hrs by sulforhodamine B assay; summary of the method: as §1
U-251 = experiment: Growth inhibition of human U251 cells at 10^-5 M incubated for 48 hrs by sulforhodamine B assay; summary of the method: as §2
M14 = experiment: Growth inhibition of human M14 cells at 10^-5 M incubated for 48 hrs by sulforhodamine B assay; summary of the method: as §1
CAKI-1 = experiment: Growth inhibition of human Caki1 cells at 10^-5 M incubated for 48 hrs by sulforhodamine B assay; summary of the method: as §1

Measured: growth inhibition (GI)

COC(=O)C[C@H]1[C@@]2(C)C[C@@]34O[C@@]5(C)O[C@]6([C@@H]7CC(=O)O[C@@H](c8ccoc8)[C@]7(C)CC[C@]6(O5)[C@@]13C)[C@@H](OC(C)=O)[C@@]4(OC(C)=O)[C@H]2OC(C)=O
inactive: all assays above

CC[C@H](C)C(=O)O[C@@H]1[C@H]2[C@@H](OC(=O)C(C)C)C(C)(C)[C@H](CC(=O)OC)[C@@]3(C)[C@H]4CC[C@]5(C)C(=CC(=O)O[C@H]5C5=CC(O)OC5=O)[C@@]14O[C@@]23O (stereo partly specified)
inactive: all assays above

Source: ChEMBL document CHEMBL4052595, “Application of Residual Dipolar Couplings and Selective Quantitative NOE to Establish the Structures of Tetranortriterpenoids from Xylocarpus rumphii” (J Nat Prod, 2017)
